As a reminder, the inhibition is the share of the control response that was lost under treatment. The low end stands for little suppression, the high end for strong suppression. One may read the IC50 as the point on the concentration scale where inhibition reaches its midpoint. Read a high IC50 as a need for much substance. For orientation: EC50 means the concentration that produces a half-maximal response. In general, amount remaining refers to what is left of the initial amount, in per cent.

From ChEMBL document CHEMBL1955823, “Imidazo[1,2-a]pyrazines as novel PI3K inhibitors” (Bioorg Med Chem Lett, 2012) come the findings set out here.

One data set addresses T1, CYP1A2 (Homo sapiens, UniProt P05177).
T1 sequence (P05177 whole entry): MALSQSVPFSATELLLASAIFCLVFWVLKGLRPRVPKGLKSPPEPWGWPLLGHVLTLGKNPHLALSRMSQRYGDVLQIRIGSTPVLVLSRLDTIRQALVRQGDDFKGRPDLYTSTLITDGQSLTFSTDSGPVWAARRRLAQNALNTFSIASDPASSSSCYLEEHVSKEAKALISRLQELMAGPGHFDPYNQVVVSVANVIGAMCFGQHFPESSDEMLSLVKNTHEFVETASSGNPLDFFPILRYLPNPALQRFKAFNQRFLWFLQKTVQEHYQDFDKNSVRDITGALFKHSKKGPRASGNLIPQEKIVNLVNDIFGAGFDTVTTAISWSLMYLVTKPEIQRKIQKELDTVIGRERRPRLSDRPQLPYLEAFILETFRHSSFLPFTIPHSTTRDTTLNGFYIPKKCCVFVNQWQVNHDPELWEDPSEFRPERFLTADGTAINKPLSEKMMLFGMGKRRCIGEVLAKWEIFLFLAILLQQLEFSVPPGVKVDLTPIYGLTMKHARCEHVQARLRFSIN
Briefly: Inhibition of CYP1A2 at 10 uM. It counts as ADME. The essentials: (§1)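 CYP isoform panel (1A2, 2C9, 2C19, 2D6, 3A4); percent inhibition recorded at 10 µM test compound; run in duplicate by an outside contractor.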

The target in another data set is CYP2C9 (Homo sapiens, UniProt P11712). Put plainly: Inhibition of CYP2C9 at 10 uM. It counts as ADME. The essentials:
as §1

In a further data set the target is CYP2C19 (Homo sapiens, UniProt P33261). Briefly: Inhibition of CYP2C19 at 10 uM. It counts as ADME. The essentials: as §1
Chain of CYP2C19 (P33261 whole entry): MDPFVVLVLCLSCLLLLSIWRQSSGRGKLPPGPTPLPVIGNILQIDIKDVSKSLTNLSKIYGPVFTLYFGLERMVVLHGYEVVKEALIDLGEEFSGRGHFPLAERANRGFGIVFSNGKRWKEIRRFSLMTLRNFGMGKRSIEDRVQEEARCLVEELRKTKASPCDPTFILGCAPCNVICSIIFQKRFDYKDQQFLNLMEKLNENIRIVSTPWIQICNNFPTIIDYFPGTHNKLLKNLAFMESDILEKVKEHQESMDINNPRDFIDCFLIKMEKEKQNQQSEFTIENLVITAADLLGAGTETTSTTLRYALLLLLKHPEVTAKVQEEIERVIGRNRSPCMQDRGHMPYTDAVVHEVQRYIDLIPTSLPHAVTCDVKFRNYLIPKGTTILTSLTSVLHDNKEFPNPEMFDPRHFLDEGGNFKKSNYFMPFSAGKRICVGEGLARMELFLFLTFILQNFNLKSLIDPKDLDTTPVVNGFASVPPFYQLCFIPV
Another data set concerns the target CYP2D6 (Homo sapiens, UniProt P10635). Briefly: Inhibition of CYP2D6 at 10 uM. It counts as ADME. In short, it runs like this:
as §1

The target of the next data set is CYP3A4 (Homo sapiens, UniProt P08684). Put plainly: Inhibition of CYP3A4 at 10 uM. It counts as ADME. The essentials:
as §1

Data set [1] addresses T2, PI3-kinase p110-alpha/p85-alpha (Homo sapiens, UniProt P42336). Put plainly: Inhibition of PI3K p110alpha/p85alpha. It counts as protein-complex assay. The essentials: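 Biochemical kinase assay following the kit manufacturer's protocol with a modified kinase buffer (50 mM HEPES pH 7.5, 3 mM MgCl2, 100 mM NaCl, 1 mM EGTA, 0.04% CHAPS, 2 mM TCEP, 0.01 mg/ml BGG); 10 nM enzyme; ATP 50 µM; values are averages of two independent experiments, each in duplicate.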

For data set [2], the target named is T2, PI3-kinase p110-alpha/p85-alpha. Briefly: Inhibition of PI3K p110alpha/p85alpha-mediated AKT1 phosphorylation at Ser473 in human U2OS cells. The format is cell-based. In short, it runs like this: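 Endogenous phospho-Akt1 (Ser473) measured in U2OS osteosarcoma cells kept in 0.1% FBS and then serum-stimulated; read-out by cell-based ELISA with femto chemiluminescent substrate.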

Data set [3] can be described thus: Metabolic stability in mouse liver microsomes assessed as compound remaining at 1 uM after 30 mins. (Liver microsomes are a subcellular fraction often used to study metabolism.)
Data set [4] is described as follows: Metabolic stability in human liver microsomes assessed as compound remaining at 1 uM after 30 mins.

T2 sequence (P27986 whole entry): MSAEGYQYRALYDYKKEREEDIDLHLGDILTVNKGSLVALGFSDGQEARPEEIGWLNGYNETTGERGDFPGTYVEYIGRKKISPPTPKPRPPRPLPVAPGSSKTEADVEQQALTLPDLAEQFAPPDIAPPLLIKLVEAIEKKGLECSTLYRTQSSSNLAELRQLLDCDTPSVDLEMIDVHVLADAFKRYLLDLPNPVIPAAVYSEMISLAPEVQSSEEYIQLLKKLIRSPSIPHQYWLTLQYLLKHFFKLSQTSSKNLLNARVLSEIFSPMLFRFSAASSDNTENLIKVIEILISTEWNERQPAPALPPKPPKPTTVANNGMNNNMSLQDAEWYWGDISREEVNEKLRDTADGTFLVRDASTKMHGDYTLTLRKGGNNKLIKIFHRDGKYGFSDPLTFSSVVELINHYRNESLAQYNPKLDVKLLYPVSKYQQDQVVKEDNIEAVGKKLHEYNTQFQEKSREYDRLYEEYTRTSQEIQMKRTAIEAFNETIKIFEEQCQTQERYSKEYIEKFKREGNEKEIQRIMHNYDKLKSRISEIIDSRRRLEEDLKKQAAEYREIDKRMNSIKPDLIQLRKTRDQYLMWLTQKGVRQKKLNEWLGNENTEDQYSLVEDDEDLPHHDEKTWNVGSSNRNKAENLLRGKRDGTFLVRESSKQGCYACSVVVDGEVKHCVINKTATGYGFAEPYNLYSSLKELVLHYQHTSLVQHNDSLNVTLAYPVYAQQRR
T2 sequence (P42336 whole entry): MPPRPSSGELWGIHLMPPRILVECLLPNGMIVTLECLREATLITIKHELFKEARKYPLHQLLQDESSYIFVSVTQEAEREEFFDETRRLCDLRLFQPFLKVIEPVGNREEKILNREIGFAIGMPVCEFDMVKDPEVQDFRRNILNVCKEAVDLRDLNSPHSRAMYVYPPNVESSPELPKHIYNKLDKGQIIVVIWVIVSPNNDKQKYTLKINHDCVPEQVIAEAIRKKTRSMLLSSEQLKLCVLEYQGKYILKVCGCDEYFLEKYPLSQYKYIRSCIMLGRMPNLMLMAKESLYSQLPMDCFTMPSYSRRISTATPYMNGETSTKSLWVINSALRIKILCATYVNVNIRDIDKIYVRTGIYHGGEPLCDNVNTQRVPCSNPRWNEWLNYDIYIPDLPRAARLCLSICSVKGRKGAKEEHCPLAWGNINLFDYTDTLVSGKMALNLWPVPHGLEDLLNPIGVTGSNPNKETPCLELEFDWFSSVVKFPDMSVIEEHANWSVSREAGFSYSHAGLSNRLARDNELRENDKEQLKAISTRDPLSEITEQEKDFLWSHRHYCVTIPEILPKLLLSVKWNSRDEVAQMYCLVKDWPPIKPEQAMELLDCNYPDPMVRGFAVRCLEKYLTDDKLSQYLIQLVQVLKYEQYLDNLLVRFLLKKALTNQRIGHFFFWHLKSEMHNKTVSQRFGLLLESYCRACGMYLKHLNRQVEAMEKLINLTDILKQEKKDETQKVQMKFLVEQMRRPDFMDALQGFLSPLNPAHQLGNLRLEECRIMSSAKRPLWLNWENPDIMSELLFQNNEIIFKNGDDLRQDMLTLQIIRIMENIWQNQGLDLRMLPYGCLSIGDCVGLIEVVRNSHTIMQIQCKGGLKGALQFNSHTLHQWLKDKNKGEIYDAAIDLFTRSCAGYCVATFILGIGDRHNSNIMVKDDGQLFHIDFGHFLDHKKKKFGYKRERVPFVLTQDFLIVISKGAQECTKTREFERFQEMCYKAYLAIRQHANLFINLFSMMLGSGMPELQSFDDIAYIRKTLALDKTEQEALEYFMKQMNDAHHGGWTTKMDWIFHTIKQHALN
Chain of CYP2D6 (P10635 whole entry): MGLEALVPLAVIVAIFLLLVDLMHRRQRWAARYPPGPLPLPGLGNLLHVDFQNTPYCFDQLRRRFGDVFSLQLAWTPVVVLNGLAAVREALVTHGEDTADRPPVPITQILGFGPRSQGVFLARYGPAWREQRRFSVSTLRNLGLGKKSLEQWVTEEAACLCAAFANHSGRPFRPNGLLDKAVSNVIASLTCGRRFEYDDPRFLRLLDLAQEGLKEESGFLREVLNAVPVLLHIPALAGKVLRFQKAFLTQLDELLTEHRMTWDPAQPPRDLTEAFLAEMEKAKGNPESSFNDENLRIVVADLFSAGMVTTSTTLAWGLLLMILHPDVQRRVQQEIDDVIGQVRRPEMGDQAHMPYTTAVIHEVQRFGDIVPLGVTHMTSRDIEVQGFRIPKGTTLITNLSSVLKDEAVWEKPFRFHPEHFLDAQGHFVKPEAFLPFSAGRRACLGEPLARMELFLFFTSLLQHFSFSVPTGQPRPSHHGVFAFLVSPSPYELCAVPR
Chain of CYP3A4 (P08684 whole entry): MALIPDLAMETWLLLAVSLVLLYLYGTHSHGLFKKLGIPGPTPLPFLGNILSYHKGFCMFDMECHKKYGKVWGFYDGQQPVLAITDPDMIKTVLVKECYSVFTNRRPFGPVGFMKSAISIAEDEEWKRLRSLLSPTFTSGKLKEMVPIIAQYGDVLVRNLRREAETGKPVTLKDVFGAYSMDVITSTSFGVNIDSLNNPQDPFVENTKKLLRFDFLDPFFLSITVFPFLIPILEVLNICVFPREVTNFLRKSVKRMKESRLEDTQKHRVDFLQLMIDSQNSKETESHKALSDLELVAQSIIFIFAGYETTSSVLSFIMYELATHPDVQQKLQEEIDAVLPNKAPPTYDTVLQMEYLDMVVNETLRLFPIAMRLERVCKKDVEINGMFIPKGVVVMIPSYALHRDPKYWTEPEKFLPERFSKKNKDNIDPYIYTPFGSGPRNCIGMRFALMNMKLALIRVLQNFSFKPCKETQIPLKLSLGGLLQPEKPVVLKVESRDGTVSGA
Chain of CYP2C9 (P11712 whole entry): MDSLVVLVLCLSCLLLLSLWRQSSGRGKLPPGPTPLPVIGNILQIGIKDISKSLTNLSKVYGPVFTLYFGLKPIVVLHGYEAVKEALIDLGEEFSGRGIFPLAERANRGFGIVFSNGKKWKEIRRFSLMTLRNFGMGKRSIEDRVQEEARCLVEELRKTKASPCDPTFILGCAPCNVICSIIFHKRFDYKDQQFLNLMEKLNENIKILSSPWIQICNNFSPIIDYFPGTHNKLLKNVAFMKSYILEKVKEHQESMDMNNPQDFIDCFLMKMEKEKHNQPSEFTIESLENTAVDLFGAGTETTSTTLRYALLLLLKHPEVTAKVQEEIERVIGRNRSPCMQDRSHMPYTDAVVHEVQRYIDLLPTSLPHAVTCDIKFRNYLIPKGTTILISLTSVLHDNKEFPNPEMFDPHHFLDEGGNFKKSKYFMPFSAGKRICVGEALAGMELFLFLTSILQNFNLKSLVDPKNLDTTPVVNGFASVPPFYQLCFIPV

On to `CS(=O)(=O)N1CCN(Cc2cc3nc(-c4cccc5[nH]ncc45)nc(N4CCOCC4)c3s2)CC1` [PICTILISIB], for which the inhibition at 10 µM against CYP1A2, on CYP2C9, against CYP2C19, at CYP2D6 and against CYP3A4 was below 25% each time.
With `Oc1cccc(-c2cn3c(N4CCNCC4)cnc3c(N3CCOCC3)n2)c1`, in [1], it took 897 nM to reach half-maximal inhibition (IC50).
`NC(=O)c1cn2cc(-c3cccc4[nH]ncc34)nc(N3CCOCC3)c2n1` yielded an EC50 in data set [2] of 138 nM. This compound also yielded an IC50 in data set [1] of 107 nM.
The compound `CN1CCN(c2cnc3c(N4CCOCC4)nc(-c4cccc(O)c4)cn23)CC1` showed an IC50 in data set [1] of 512 nM. This counts as sub-micromolar.
Turning to `COCCNC(=O)c1cn2cc(-c3cccc4[nH]ncc34)nc(N3CCOCC3)c2n1`, the inhibition at 10 µM against CYP1A2, against CYP2C9, against CYP2C19, against CYP2D6 and at CYP3A4 was below 25% each time. The response in [2] was half-maximal at 200 nM (EC50). Further, the share remaining at 0.5 h, 1 µM worked out at 62% in [3] and 75% in data set [4]. Besides, 50 nM corresponded to half-maximal inhibition in data set [1] (IC50).
Compound `Oc1cccc(-c2cn3ccnc3c(N3CCOCC3)n2)c1` displayed an IC50 in data set [1] of 197 nM.
Still for that read-out and setting: as for `CS(=O)(=O)N1CCN(c2cnc3c(N4CCOCC4)nc(-c4cccc(O)c4)cn23)CC1`, the figure is 526 nM.
On to `CCNC(=O)c1cn2cc(-c3cccc4[nH]ncc34)nc(N3CCOCC3)c2n1`, for which the midpoint of the response in data set [2], the EC50, lay at 713 nM.
In data set [1], `CN1CCN(Cc2cn3cc(-c4cccc(O)c4)nc(N4CCOCC4)c3n2)CC1` registered an IC50 of 2750 nM.
With `CN(C)CCNC(=O)c1cn2cc(-c3cccc4[nH]ncc34)nc(N3CCOCC3)c2n1`, the EC50 in data set [2] stood at 976 nM. In data set [1], the IC50 came to 35 nM.
